Screening data (PubChem BioAssay)
Sampled rows, rich in hits. Any-hit rate of the full collection: about 2.9%.
DDE Tn7 FP inh: inhibitors of Tn7 peptide binding to fibrin DD(E), primary screen, biochemical, fluorescence polarization, human fibrin, Tn7 probe | inhibition, % at 8.3 µM | FP displacement of FITC-Tn7 peptide from fibrin DD(E); 0% = median of compound wells per plate | 0.13% of 370,000 active;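 active = inhibition above the mean of compounds falling within the control limits plus 3 SD of them, cut at about 14% in these data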;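 note: 0% = plate median of compound wells and 100% = 10 µM Aha-Tn7 peptide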
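Test system: human clot-derived fibrin DD(E) complex / Quantity: 2 µM final DD(E) protein / Incubation: 10 min plus 3 h, room temperature / Measured by: fluorescence polarization / Benchmarks: high control of 10 µM Aha-Tn7 peptide / Replicates: singlicate testing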
CRFBP-R2 block: antagonists of CRF-BP/CRF-R2 complex, primary screen, cell-based, HEK293, calcium dye fluorescence, uHTS | CRF-induced calcium fluorescence | inhibition, % at 11.8 µM | 0.59% of 350,000 active;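 active = inhibition of the ligand-induced calcium signal above about 50% at the single tested concentration, limit read from the data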
proKLK7 act: proKLK7 zymogen activators, primary screen, biochemical, fluorescence intensity. purified proKLK7, EDANS-DABCYL substrate fluorescence; 100% is mature enzyme control, 0% vehicle. activation, % at 7 µM. 0.9% of 370,000 active. AID 652039, 2013;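 active = activation above the mean of all tested compounds plus 3 SD, computed per campaign excluding outliers beyond control limits, cut at about 13% in these data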
Target sequence (P49862 whole entry, looked up): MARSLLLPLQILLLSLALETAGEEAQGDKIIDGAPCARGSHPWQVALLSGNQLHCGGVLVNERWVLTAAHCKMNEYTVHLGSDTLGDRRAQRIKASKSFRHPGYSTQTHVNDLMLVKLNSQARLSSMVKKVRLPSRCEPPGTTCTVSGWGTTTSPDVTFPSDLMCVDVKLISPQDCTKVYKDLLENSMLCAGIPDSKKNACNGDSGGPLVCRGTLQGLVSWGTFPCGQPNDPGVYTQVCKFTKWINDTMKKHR
Tn6 DDE FP: inhibitors of Tn6 peptide binding to fibrin DD(E), primary screen, biochemical, fluorescence polarization, human fibrin, Tn6 probe | inhibition, % at 8.3 µM | 0.21% of 370,000 active | AID 720509, 2013 | Fibrin DD(E) TRITC-Tn6 fluorescence polarization displacement;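 active = inhibition above a per-campaign cutoff: mean of compounds within control limits plus 3 SD, cut at about 15% in these data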;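 note: 0% = median of all compound wells on the plate and 100% = blocking peptide control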
CRFR2-BP ag: agonists of CRF-BP/CRF-R2 complex, primary screen, cell-based, HEK293, calcium dye fluorescence, uHTS. calcium dye fluorescence (FLIPR); percent of saturating CRF peptide response. 0.46% of 350,000 active. CRF-binding protein / CRF receptor 2 complex (human). activation, % at 13.2 µM;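 active = activation of at least 50%, plus an integration ratio under a set limit after plate pattern correction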;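 note: plate controls were neutral control wells without compound for no effect and CRF at EC100 for full effect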
CendR NRP1 mod: modulators of CendR peptide binding to NRP-1, primary screen, biochemical, fluorescence polarization, uHTS. inhibition, % at 25 µM. FAM-RPARPAR peptide binding to NRP-1. Neuropilin-1 (Homo sapiens), O14786. 0.85% of 360,000 active. AID 602438, 2012;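 active = inhibition or corrected inhibition above about 18%, plus a signal ratio from 0.5 to 1.5, limit read from the data, passing the limit was not always enough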
KLK7 act conf: proKLK7 zymogen activators, confirmation, biochemical, fluorescence intensity, triplicate. shares compounds with proKLK7 act. purified proKLK7, EDANS-DABCYL substrate fluorescence; scaled: vehicle 0, mature enzyme 100. activation, % at 7 µM. 68% of 3,200 active. AID 686949, 2013;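 active = activation, as change over the incubation, above the mean of all tested compounds plus 3 SD, cut at about 13% in these data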
EDANS interfere: EDANS-DABCYL substrate optical interference, artefact control for kallikrein-7 zymogen activator project, biochemical, fluorescence intensity, high throughput. activation, % at 7 µM. shares compounds with proKLK7 act. 80% of 3,200 active. no enzyme, 4 h; solvent 0%, active enzyme control 100%;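 active = activation above the all-compound mean plus 3 SD, ignoring values outside control-based bounds, cut at about 4.8% in these data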;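 note: value is the 4 h activation minus the activation read at time zero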
K7 EDANS ctr: counter-screen for kallikrein-7 activators: EDANS-DABCYL interference, dose response | shares compounds with proKLK7 act | EDANS-DABCYL peptide fluorescence interference, no enzyme | EC50, µM | 20% of 250 active | AID 720493;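 active = compounds that raise the fluorescence signal in this interference counterscreen, with EC50 at or below 10 µM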;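 note: intact quenched peptide substrate alone read at 355 nm excitation and 520 nm emission; signal is fluorescence gain from T0 to T4 after four hours at room temperature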
* = called active by the depositor; . = no result shown.

SMILES | DDE Tn7 FP inh | CRFBP-R2 block | proKLK7 act | Tn6 DDE FP | CRFR2-BP ag | CendR NRP1 mod | KLK7 act conf | EDANS interfere | others
COc1cc2c(cc1OC)CN(c1ccc3ccccc3n1)CC2 | -0.4 | -0.3 | 41.6* | -1.7 | -1.0 | -33.2 | 70.1* | 79.9*
CCOC(=O)c1nn(-c2ccccc2)c(C#N)c1N | -5.6 | -4.8 | 25.4* | 5.6 | 0.1 | 39.2* | 17.7* | 24.6*
CCCOc1ccccc1N1C(=O)CC(N(O)c2ccccc2)C1=O (stereo not drawn) | -3.9 | -3.1 | 47.1* | -1.9 | -1.3 | 12.8 | 29.1* | 31.2*
COc1ccc(-c2nnc3n2N=C(c2cccc([N+](=O)[O-])c2)CS3)cc1 | 5.3 | . | 0.2 | -14.0 | . | . | . | .
COc1cccc(C(=O)N2CCCC(c3nc(-c4cccs4)no3)C2)c1 (stereo not drawn) | -4.7 | -35.5 | 0.5 | 6.8 | -3.0 | -6.1 | . | .
CNC(=S)NNC(=O)c1sc2cc(C(F)(F)F)cnc2c1-c1cccnc1 | -2.7 | 7.1 | 13.8* | 4.4 | -1.4 | 1.3 | 15.7* | 22.0*
CCC(=O)NCCNc1nc2cc(C)c(C)cc2cc1C#N | -4.0 | 3.6 | 3.3 | 1.6 | -0.1 | 1.7 | . | .
C[C@]12c3[nH]c4cc(-c5ccco5)ccc4c3CCN1C(=O)[C@@H](CC(=O)NCc1ccco1)C[C@@H]2C(=O)N1CCCCC1 | -1.9 | -0.7 | 84.3* | -5.9 | -0.1 | -9.0 | 44.7* | 81.8*
CN(C)c1ccc(-c2nc3ncc(Cl)cc3[nH]2)cc1 | 4.5 | . | 17.1* | -10.6 | . | . | -3.3 | 11.9*
C=CCN1C(=O)[C@@H](CC(=O)NCc2ccccc2)[C@]2(C(=O)OC)CCCCC=C12 | -0.1 | . | -0.5 | -1.2 | . | . | . | .
CC(C)(C)CC(C)(C)Nc1c(-c2ccc(O)cc2)nc2cnccn12 | 5.5 | -33.6 | 39.3* | 2.6 | 0.3 | -3.6 | -118.1 | -104.3
COC(=O)c1cc2c(c3c4cc(OC)ccc4n(C(=O)c4ccccc4)c13)C(=O)N(Cc1ccco1)C2 | 4.8 | . | 0.0 | -2.4 | . | . | . | .
CCCCNC(=O)CCc1nc2cccnc2n1Cc1ccccc1 | 9.1 | 7.6 | 0.1 | 1.8 | -4.4 | -2.4 | . | .
Nc1c(-c2ccccc2)nc(Cl)nc1-c1ccccc1 | -1.2 | -7.9 | 42.5* | -1.6 | 2.3 | -4.0 | 78.5* | 78.4*
CCCCn1c(=O)nc2n(-c3ccccc3)c3ccccc3cc-2c1=O | -8.2 | 4.6 | 14.8* | 5.9 | 0.1 | -0.8 | 15.8* | 24.0*
CCCCN(CC)Cc1c(O)ccc2c3c(c(=O)oc12)CCC3 | -2.7 | 7.1 | 62.0* | -7.5 | -0.8 | 0.1 | 68.3* | 72.5*
COC(=O)c1cc(N=CC2=C(O)CC(C)(C)CC2=O)cc(C(=O)OC)c1 | -0.4 | 2.1 | 25.1* | -5.7 | 0.5 | -8.3 | 46.8* | 45.4*
CNc1cncc(-c2cc(C)c(O)c(C)c2)n1 | -2.3 | . | 1.8 | 1.6 | . | -17.9 | . | .
Cc1cc(=O)[nH]c(SCC(=O)Nc2cccc(Cl)c2F)n1 | -9.4 | . | 0.3 | -0.2 | . | . | . | .
Cc1ccc(NC(=O)CSC(C)C(=O)OCc2cc(=O)oc3cc(O)ccc23)cc1 (stereo not drawn) | 4.7 | -3.5 | 241.2* | -0.4 | -1.0 | -22.7 | 314.3* | 275.5*
CC(CCN1CCC(C(O)(c2ccccc2)c2ccccc2)CC1)Oc1cccc(Cl)c1 (stereo not drawn) | -1.2 | . | 0.5 | -0.9 | . | . | . | .
